High-throughput results as filed in PubChem.
Hits are enriched below; roughly 3.4% of the tested compounds scored in any of these assays.
IMP-1 inhibitor: blocks Pseudomonas aeruginosa IMP-1 metallo-beta-lactamase; purified IMP-1, nitrocefin hydrolysis, epi-absorbance fluorescence; 0.45% of 290,000 active; inhibition, % at 5.6 µM;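 active means inhibition above the mean plus 3 SD of all compounds in the same screening run, cut at about 4.5% in these data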;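 further: 0% = IMP-1 with DMSO and 100% = DMSO wells lacking enzyme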
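System: Purified recombinant IMP-1 metallo-beta-lactamase enzyme | Measured by: Fluorescence quenching readout, ex 480/em 530 nm | Replication: Singlicate | Incubation: 15 min preincubation plus 25 min reaction at 25 °C | Evaluation: Percent inhibition from optical density relative to buffer-blank wells | Benchmarks: DMSO with and without IMP-1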
MEKK3 PB1 HTS: modulators (inhibitors or enhancers) of MEK5 binding to human MEKK3 PB1 domain | Q99759 | bead-based flow cytometry, Alexa488-MEK5 binding to MEKK3; actives lie on both sides; 0 = blocked by unlabeled MEK5, 100 = vehicle | binding response (% of control), % at 10 µM | 1.4% of 290,000 active;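 active means binding response more than 3 SD above or below the average of its plate-row segment, actives on both sides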;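 further: Alexa488 bead fluorescence after subtracting the streptavidin-only scavenger bead signal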
Target sequence (Q99759 whole entry, looked up, the tested form may be a part): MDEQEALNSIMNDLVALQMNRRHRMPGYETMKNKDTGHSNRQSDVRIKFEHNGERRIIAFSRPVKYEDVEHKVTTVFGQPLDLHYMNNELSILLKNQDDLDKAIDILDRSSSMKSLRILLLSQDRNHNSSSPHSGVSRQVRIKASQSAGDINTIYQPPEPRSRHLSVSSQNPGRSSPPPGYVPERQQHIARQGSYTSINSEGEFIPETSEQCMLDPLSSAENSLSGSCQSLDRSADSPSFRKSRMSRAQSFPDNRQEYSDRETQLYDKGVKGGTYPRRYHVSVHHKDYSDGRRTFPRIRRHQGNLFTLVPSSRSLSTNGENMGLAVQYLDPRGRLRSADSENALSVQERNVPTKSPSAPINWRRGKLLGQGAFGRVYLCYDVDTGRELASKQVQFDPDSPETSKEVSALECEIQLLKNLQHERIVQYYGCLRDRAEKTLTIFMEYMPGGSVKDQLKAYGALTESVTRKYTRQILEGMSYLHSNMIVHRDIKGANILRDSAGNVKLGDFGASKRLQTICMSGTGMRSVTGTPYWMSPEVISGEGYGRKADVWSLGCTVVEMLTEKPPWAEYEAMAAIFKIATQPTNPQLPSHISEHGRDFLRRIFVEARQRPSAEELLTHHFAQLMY
MEKK2 WT-MEK5: raises or lowers MEK5 binding to wildtype human MEKK2 PB1 domain. 1.1% of 290,000 active. binding response (% of control), % at 10 µM. bead flow cytometry, Alexa488-MEK5 binding to MEKK2 WT; actives lie on both sides. AID 1531; in the data active means binding response below about 67% or above about 130%
MEKK2mut PB1 HTS: signal of MEK5 binding to mutant human MEKK2 PB1 domain; AID 1530; percent response, % at 10 µM; 0.35% of 290,000 active; bead flow cytometry, Alexa488-MEK5 binding to MEKK2 mutant; in the data active means percent response above about 24%, passing the limit was not always enough
VIM-2 inhibitor: inhibitors of Pseudomonas aeruginosa VIM-2 metallo-beta-lactamase; purified VIM-2, nitrocefin hydrolysis, epi-absorbance fluorescence; 0.89% of 290,000 active; inhibition, % at 5.6 µM;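 active means inhibition above the mean of all tested compounds plus 3 SD, cutoff set per screening run, cut at about 7.5% in these data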;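 further: red hydrolysis product quenches plate fluorescence so inhibitors raise well fluorescence; 0% = enzyme with DMSO and 100% = DMSO without enzyme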
MEKK2wt confirm: raises or lowers MEK5 binding to wildtype human MEKK2, retest; shares compounds with MEKK3 PB1 HTS; bead flow cytometry, Alexa488-MEK5 binding to MEKK2 WT; actives lie on both sides; binding response (% of control), % at 10 µM; 2.4% of 5,900 active; AID 1892; in the data active means binding response below about 16% or above about 210%; inactive means in between
MEKK2mut-MEK5: signal of MEK5 binding to mutant human MEKK2, retest; bead flow cytometry, Alexa488-MEK5 binding to MEKK2 mutant; 2% of 5,900 active; shares compounds with MEKK3 PB1 HTS; percent response, % at 10 µM; in the data active means percent response mostly above about 71%, no sharp cut-off; inactive means mostly below about 38%;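 further: higher means compound restores mutant binding toward wildtype level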
MEKK3-MEK5 inh: confirmation of inhibitors of MEK5 binding to human MEKK3. shares compounds with MEKK3 PB1 HTS. bead flow cytometry, Alexa488-MEK5 binding to MEKK3; active compounds read low. binding response (% of control), % at 10 µM. 1.8% of 5,900 active;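 active means binding response below 72% of control, or above a set upper limit, though filed actives all read lower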;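 further: 100% = DMSO only wells and 0% = binding blocked by excess unlabeled MEK5; lower values mean stronger disruption of MEK5 binding to MEKK3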
Numbers without * were called inactive; nt = not tested or not shown; [ ] = remark or other dose.

SMILES	IMP-1 inhibitor	MEKK3 PB1 HTS	MEKK2 WT-MEK5	MEKK2mut PB1 HTS	VIM-2 inhibitor	MEKK2wt confirm	MEKK2mut-MEK5	MEKK3-MEK5 inh
COC(=O)c1ccc(-c2csc(NC(=O)c3ccc(S(=O)(=O)N4CCc5ccccc5C4)cc3)n2)cc1	-3	89	90	-2	1	nt	nt	nt
COc1ccc(CCNC(=O)c2cc3c(=O)n(C)c4ccccc4c3n2C)cc1OC	-3	132*	114	31	-1	97	-6	96
Fc1ccc(C2=Nn3c(nnc3-c3ccco3)SC2)cc1	-1	96	99	-3	4	nt	nt	nt
O=c1c2cc(N3CCOCC3)ccc2[nH]c(=S)n1CCCN1CCCCCC1	-6	101	148*	13	-8	125	10	99
CCOc1ccc(OCCN2CCCCC2)cc1	-2	93	92	-3	0	nt	nt	nt
CCc1ccc(CNC(=O)c2cc3c(C)nc4ccccc4c3o2)cc1	-3	108	112	11	-4	nt	nt	nt
Cc1ccc(O)c(-c2cc(C(=O)Nc3ccc(S(=O)(=O)N4CC(C)OC(C)C4)cc3)[nH]n2)c1 (stereo not drawn)	-2	123*	107	3	-5	104	-4	99
Cc1ccc(Nc2c(N)c(=O)oc3ccccc23)cc1	1	0.0*[inhibitor]	0.0*[inhibitor]	4	2	101	2	98
CCCCC(CC(O)COCCC)c1n[nH]c(=S)n1-c1ccccc1 (stereo not drawn)	-4	128*	106	-1	-4	106	5	101
CCC(CC)NC(=O)CON=C1c2ccccc2-c2ccccc21	-1	146*	107	0	0	99	-2	102
Cc1cc(=O)n2nc(N3CCCC(C(=O)NCc4ccccc4)C3)sc2n1 (stereo not drawn)	-4	102	99	0	-3	nt	nt	nt
C1CCC(C(CC2CCCCN2)C2CCCCC2)CC1 (stereo not drawn)	-3	86	171*	17	-4	140	28	102
CN(C)C(=O)/C(=C/c1cn(-c2ccccc2)nc1-c1cccc([N+](=O)[O-])c1)NC(=O)c1ccccc1	-2	107	96	9	3	nt	nt	nt
CCCCNS(=O)(=O)c1ccc2nc(SCC(=O)c3ccccc3OC)[nH]c2c1	-3	75*[inhibitor]	66	-39	-3	105	4	109
COc1ccc(/C=N/N=C2/NC(=O)C(CC(=O)O)S2)cc1OCc1ccccc1Cl (stereo not drawn)	-2	146*	109	0	-4	106	13	109
COc1ccc(NC(=O)CN(C)CC(=O)Nc2cccc(C(C)=O)c2)cc1	-1	95	99	-9	-2	nt	nt	nt
O=C(N/C(=C\c1ccc2c(c1)OCO2)C(=O)N1CCOCC1)c1cccs1	-2	92	99	-4	2	nt	nt	nt
O=C(CSc1ccccc1)NCCSCc1ccccc1	-3	140*	111	2	-1	102	2	101
COCCNC(=O)Cc1ccc(F)cc1	-1	102	99	0	-3	nt	nt	nt
CCc1nc2ccccc2n1CC(=O)N1CCN(S(=O)(=O)c2cccc(C(F)(F)F)c2)CC1	-2	104	102	2	0	nt	nt	nt
CCN(CC)CCNC(=O)c1cc(-c2cccnc2)nc2ccc(S(=O)(=O)N3CCC(C)CC3)cc12	0	104	122	6	1	nt	nt	nt
CCC1(C)OC(=O)N(CCCn2ccnc2C)C1(C)O (stereo not drawn)	-1	123*	121	9	-2	102	1	97
Cc1nc(Sc2ccccc2)c(C#N)cc1-c1ccccc1	-2	93	91	-9	-3	nt	nt	nt
CC(C)(C)c1ccc(C(O)CCCN2CCC(C(O)(c3ccccc3)c3ccccc3)CC2)cc1 (stereo not drawn)	-5	84	212*	24*	-4	142	33	107
Cc1nnc(C)n1N	-1	101	-3.0*[inhibitor]	-4	-1	94	-19	93
CN(C)CCCN(C(=O)c1sc2ccccc2c1Cl)c1nc2ccc(F)cc2s1	-2	111	143*	5	0	179	36	105
